Assay outcomes from PubChem.
TDP2 inh: blocks human TDP2 phosphodiesterase activity. O95551. recombinant TDP2, T5PNP hydrolysis, p-nitrophenol absorbance 415 nm. inhibition, % at 12.8 µM. 370,000 compounds, 0.34% hits. AID 720702;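 active = inhibition above the mean of all tested compounds plus 3 SD, set per campaign, cut at about 25% in these data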
Target sequence (O95551 whole entry, looked up): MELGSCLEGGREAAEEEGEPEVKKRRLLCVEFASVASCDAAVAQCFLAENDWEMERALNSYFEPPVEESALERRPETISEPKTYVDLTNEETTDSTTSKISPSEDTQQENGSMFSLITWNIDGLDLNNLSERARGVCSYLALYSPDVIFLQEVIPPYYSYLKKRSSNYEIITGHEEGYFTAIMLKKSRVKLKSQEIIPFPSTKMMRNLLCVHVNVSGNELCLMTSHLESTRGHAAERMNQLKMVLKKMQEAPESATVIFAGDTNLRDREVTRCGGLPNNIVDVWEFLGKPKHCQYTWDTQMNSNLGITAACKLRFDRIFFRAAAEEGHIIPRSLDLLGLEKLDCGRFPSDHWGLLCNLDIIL
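System – recombinant human TDP2 · Amount – 120 nM TDP2 per well · Buffer or medium – Mg2+-containing Tris-HCl buffer, pH 7.5 · Reagent – T5PNP substrate, 5 mM · Dosing – 12.8 µM single point, 1% DMSO · Incubation – 2 h at 37 °C · Measured by – epi absorbance · Read-out basis – percent inhibition · Benchmarks – high control without enzyme, low control DMSO plus TDP2 · Repeats – singlicate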
UHRF1 MBD2 ctr: human UHRF1 methylated DNA binding inhibitors; UHRF1 binding to methylated oligo, TR-FRET; 370,000 compounds, 0.75% hits; Q96T88; inhibition, % at 4.4 µM; in the data active = inhibition above about 21%;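 also: UHRF1 SRA domain binding a hemimethylated CpG hairpin DNA probe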
LEDGF integ inh: blocks HIV-1 LEDGF/p75-dependent DNA integration | TR-FRET IN-LEDGF/p75 DNA integration, Eu/Cy5 | inhibition, % at 3.7 µM | 370,000 compounds, 0.64% hits;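 active = inhibition above the screen-wide mean plus 3 SD, cut at about 13% in these data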;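 also: signal is the Cy5 over europium emission ratio at 671 and 618 nm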
CASP6 VEID inh: blocks human caspase-6 cleavage activity; 350,000 compounds, 0.53% hits; P55212; inhibition, % at 12.5 µM; AID 686996; purified caspase-6, Z-VEID-R110 cleavage fluorescence;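 active = mean inhibition across replicates at least about 35%, with every replicate also reaching that limit, limit read from the data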
NSD2 inh: NSD2 (human) methyltransferase inhibition; O96028; NSD2 peptide methylation, AlphaScreen, 120 min; inhibition, % at 12.5 µM; 310,000 compounds, 0.54% hits; AID 743445; in the data active = inhibition above about 50%
MBD2 DNA inh: MBD2-methylated oligo binding inhibition | inhibition, % at 4.4 µM | 370,000 compounds, 0.31% hits | Q9UBB5 | TR-FRET, MBD2 binding to methylated oligonucleotide | AID 686964; in the data active = inhibition above about 13%
TDP2 confirm: human TDP2 inhibition, confirmation. recombinant human TDP2, absorbance read-out. 1,100 compounds, 22% hits. inhibition, % at 12.8 µM. shares compounds with TDP2 inh. AID 743263; in the data active = inhibition above about 25%
IN multimer up: activates HIV-1 integrase multimerization in LEDGF counter-screen; AID 1053131; activation, % at 7.7 µM; TR-FRET HIV-1 integrase multimerization, biochemical; 2,000 compounds, 17% hits; shares compounds with LEDGF integ inh; in the data active = activation above about 8.9%
TRFRET interf: optically interferes with TR-FRET readout in LEDGF counter-screen; shares compounds with LEDGF integ inh; TR-FRET optical interference counterscreen, HIV-1 IN multimerization; inhibition, % at 7.7 µM; 2,000 tested, under 10 active; AID 1053135;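 active = inhibition above the mean over all tested compounds plus 3 SD, which no compound reached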
LEDGF integ conf: LEDGF/p75-dependent HIV-1 integration inhibition, confirmation; TR-FRET LEDGF/p75-dependent HIV-1 integration, biochemical; inhibition, % at 3.7 µM; 2,000 compounds, 36% hits; shares compounds with LEDGF integ inh; in the data active = inhibition above about 14%
Numbers stand for hits; 0 = inactive; - = not tested or not shown; ! = not confirmed by another sample. Rows were chosen to be rich in hits. Some 1.8% of all compounds tested hit in one or more screens of this group.

SMILES | TDP2 inh | UHRF1 MBD2 ctr | LEDGF integ inh | CASP6 VEID inh | NSD2 inh | MBD2 DNA inh | TDP2 confirm | IN multimer up | TRFRET interf | LEDGF integ conf
CC(=O)c1cccc(-c2ccc3c(=O)[nH]c(Nc4ccccc4)cc3c2)c1 | 57 | 0 | 21 | 95 | - | 0 | 52 | 0 | 0 | 71
CCc1nnc(N/N=C/c2c(Cl)cccc2Cl)n1N | 60 | 0 | 49 | - | 0 | 0 | 0 | 0 | 0 | 0
CCc1nnc(N/N=C/c2cc(Br)c(O)cc2O)n1N | 37 | 0 | 50 | 0 | 0 | 0 | 0 | 11 | 0 | 0
N#C[C@H]1[C@@H](c2ccccc2)[C@H](CO)N1C(=O)c1cc(Cl)cc(Cl)c1 | - | - | - | 0 | - | - | - | - | - | -
C[C@@H]1CN([C@H](C)CO)C(=O)c2cc(-c3ccccc3)cnc2O[C@@H]1CN(C)C(=O)c1cccnc1 | - | - | - | 0 | - | - | - | - | - | -
C[C@@H]1CN([C@@H](C)CO)S(=O)(=O)c2ccc(Br)cc2O[C@H]1CN(C)C(=O)c1cnccn1 | - | - | - | 0 | - | - | - | - | - | -
CN(C)c1ccc(-c2nn3c(-c4ccc(Cl)cc4)nnc3s2)cc1 | 0 | 0 | 0 | - | 0 | 0 | - | - | - | -
C[C@H](CO)N1C[C@H](C)[C@H](CN(C)C(=O)[C@H](C)c2ccccc2)OCc2ccccc2-c2c(n(C)c3ccccc23)C1=O | - | - | - | 0 | - | - | - | - | - | -
COc1cc(/C=C2\C(=O)N(c3ccc(NC(C)=O)cc3)N=C2c2ccccc2)ccc1O | 54 | 0 | 44 | 0 | 0 | 0 | 0 | 0 | 0 | 0
Cc1noc(C)c1S(=O)(=O)Nc1ccc2c(c1)C(=O)N([C@H](C)CO)C[C@H](C)[C@@H](CN(C)S(=O)(=O)c1ccc(Cl)cc1)O2 | - | - | - | 0 | - | - | - | - | - | -
CCc1nnc(N/N=C\c2ccc(OC(C)=O)c(OC)c2)n1N | 54 | 0 | 30 | 0 | - | 0 | 0 | 0 | 0 | 0
CCCCNC(=O)C1C(c2ccc(C(F)(F)F)cc2)=Nc2ccccc2N1C(C)=O (centres undefined) | 0 | 0 | 0 | 0 | 0 | 0 | - | - | - | -
N#CC1=C(N)C(C#N)(C#N)[C@H](c2ccoc2)[C@H]2CN(Cc3ccccc3)CC=C12 | 40 | 0 | 19 | - | 0 | 0 | 0 | 0 | 0 | 0
O=C1C=C(O)c2cccc(O)c2C1=O | 32 | 0 | 22 | 77 | - | 0 | 0 | 0 | 0 | 14
O=C(C[C@@H]1CC[C@@H]2[C@H](COC[C@H](O)CN2S(=O)(=O)c2ccc(Oc3ccccc3)cc2)O1)NC1CCC1 | - | - | - | 0 | - | - | - | - | - | -
CCCCCn1c(NC(=O)c2ccco2)c(S(=O)(=O)c2ccc(C)cc2)c2nc3ccccc3nc21 | 69 | 0 | 17 | - | 0 | 0 | 0 | 17 | 0 | 21
COc1ccc(/C=N/Nc2nncn2N)cc1Br | 75 | 0 | 70 | 0 | 0 | 0 | 0 | 0 | 0 | 0
COCC(=O)Nc1ccc2c(c1)C(=O)N(C)[C@@H]1CC[C@@H](CC(=O)Nc3ccccc3)O[C@H]1CO2 | - | - | - | 0 | - | - | - | - | - | -
O=C1CN(C(=O)COc2ccc(Cl)cc2Cl)c2ccccc2N1 | 0 | 0 | 0 | 0 | 0 | 0 | - | - | - | -
Cc1cc(/C=C2\SC(=S)NC2=O)c(C)n1C | 25 | 23 | 38 | 0 | 0 | 0 | 0 | 14 | 0 | 0
CCOC(=O)c1cc(-c2cc(OC)c(OC)c(OC)c2)nc2c1c(=O)[nH]c(=O)n2Cc1ccccc1 | 0 | 0 | 0 | 0 | 0 | 0 | - | - | - | -
Cc1ccccc1-c1cc2c(nn1)-c1ccccc1C2=O | 63 | 0 | 61 | - | 0 | 0 | 50 | 0 | 0 | 40
CCCNC(=O)Nc1ccc2c(c1)C(=O)N(C)[C@@H]1CC[C@@H](CC(=O)NCCCN(C)C)O[C@@H]1CO2 | - | - | - | 0 | - | - | - | - | - | -
COC(=O)c1ccc(OC)c(CSc2nnc(COc3ccccc3)o2)c1 | 0 | 0 | 0 | 0 | 0 | 0 | - | - | - | -
Cc1ccccc1NC(=O)CN1CCCC1 | 0 | 0 | 0 | 0 | 0 | 0 | - | - | - | -
COc1ccc(N)c2c1OCCC2=O | 34 | 0 | 19 | - | 0 | 0 | 0 | 0 | 0 | 0
